ChEMBL document CHEMBL4007509, “Structural Optimizations of Thieno[3,2-b]pyrrole Derivatives for the Development of Metabolically Stable Inhibitors of Chikungunya Virus” (J Med Chem, 2017)

Experiments:
Chikungunya virus [1] = test: Antiviral activity against full length Gaussia princeps Gluc-tagged Chikungunya virus IMT infected in HEK293T cells assessed as reduction in virus infection after 24 hrs by Gaussia luciferase reporter gene assay; type: functional, cell-based; details: HEK-293T
[2] = Half life in human liver microsomes; type: ADME, microsome
Summary of the method: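 Compounds were incubated with human liver microsomes. Half-life = ln(2)/slope, where the slope is ln(% detected) plotted against time, using the mean of at least 3 independent experiments.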

[3] = Cytotoxicity against HEK293T cells assessed as reduction in cell viability after 24 hrs by CellTiter-Glo luminescent assay; type: cell-based, HEK-293T; details: human
Summary of the method: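 HEK 293T cell viability was measured by CellTiter-Glo luminescence after 24 h exposure to serial dilutions. Data were normalized to untreated cells (100%) and reagent background (0%). CC50, the concentration reducing viability by 50%, came from a five-parameter asymmetric fit.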

[4] = Selectivity index, ratio of CC50 for HEK293T cells to EC50 for full length Gaussia princeps Gluc-tagged Chikungunya virus IMT; type: toxicity; details: human, read-out: Ratio CC50/EC50
Chikungunya virus [5] = test: Antiviral activity against wild type Chikungunya virus IMT infected in HEK293T cells assessed as reduction in virus infection after 24 hrs by FITC immunofluorescence-based single cell quantification high content screening assay; type: functional; details: HEK-293T

Compound	EC50 (Chikungunya virus [1]) [µM]	half-life [2] [min]	CC50 at 24 h [3] [µM]	selectivity ratio [4]	EC50 (Chikungunya virus [5]) [µM]
CCCNC(=O)[C@H]1CC[C@H](NC(=O)c2cc3sc(Br)cc3n2Cc2ccc(OC)cc2)CC1	14.3	3.97	> 100	> 7	
CCCNC(=O)[C@H]1[C@@H]2CCC[C@H]1CN(C(=O)c1cc3sc(Br)cc3n1Cc1ccc(OC)cc1)C2	6.98	3.62	> 100	> 14	14.8
CCCNC(=O)[C@@H]1C[C@H]2CCC[C@@H](C1)[C@H]2NC(=O)c1cc2sc(Br)cc2n1Cc1ccc(OC)cc1	> 100		> 100		
CCCNC(=O)[C@H]1[C@@H]2CCC[C@H]1CN(C(=O)c1cc3sc(Br)nc3n1Cc1ccc(OC)cc1)C2	13.4	2.89	57.5	4.3	
CCCNC(=O)C1CC12CCN(C(=O)c1cc3sc(Br)nc3n1Cc1ccc(OC)cc1)CC2 (centres undefined)	8.21	4.97	81.3	9.9	> 25
CCCNC(=O)C1CCN(C(=O)c2cc3sc(-c4ccccc4F)cc3n2Cc2ccc(OC)cc2)CC1		35.5			
CCCNC(=O)[C@H]1CC[C@@H](NC(=O)c2cc3sc(Br)cc3n2Cc2ccc(OC)cc2)CC1	> 100		> 100		
CCCNC(=O)C1CCN(C(=O)c2cc3sccc3n2Cc2ccc(Cl)cc2)CC1		10.3			
CCCNC(=O)C1CC12CCN(C(=O)c1cc3sc(Br)cc3n1Cc1ccc(OC)cc1)CC2 (centres undefined)	9.35	5.83	> 100	> 11	15.7
CCCNC(=O)[C@@H]1C[C@H]2CCC[C@@H](C1)[C@@H]2NC(=O)c1cc2sc(-c3ccccc3)nc2n1Cc1ccc(OC)cc1	5.32	27.2	> 100	> 19	> 25
CCCNC(=O)C1CCN(C(=O)c2cc3sccc3n2Cc2ccc(OC)cc2)CC1	7	10.6		2.7	
CCCNC(=O)[C@@H]1C[C@H]2CCC[C@@H](C1)[C@@H]2NC(=O)c1cc2sc(Br)cc2n1Cc1ccc(OC)cc1	14	45.1	> 100	> 7.1	
CCCNC(=O)[C@H]1[C@@H]2CCC[C@H]1CN(C(=O)c1cc3sc(-c4ccccc4)nc3n1Cc1ccc(OC)cc1)C2	9.64	35.1	> 100	> 10	12.5
CCCNC(=O)C1CN(C(=O)c2cc3sc(Br)cc3n2Cc2ccc(OC)cc2)C1	13.6	7.73	> 100	> 7.4	
CCCNC(=O)C1CCN(C(=O)c2cc3cc(Br)ccc3n2Cc2ccc(OC)cc2)CC1	> 100	3.94	> 100		
COc1ccc(Cn2c(C(=O)N3CCC(C(=O)NC(C)C)CC3)cc3sc(Br)cc32)cc1	1.95	3.76	> 100	> 51	2.47
CCCNC(=O)C1CCN(C(=O)c2cc3ncsc3n2Cc2ccc(OC)cc2)CC1	9.39	32.6	42.7	4.5	14
CCCNC(=O)C1CC12CN(C(=O)c1cc3sc(Br)cc3n1Cc1ccc(OC)cc1)C2 (centres undefined)	20.2	19.5	> 100	> 5	
CCCNC(=O)C1CCN(C(=O)c2cc3sc(Br)nc3n2Cc2ccc(OC)cc2)CC1	1.06	2.99	36.7	35	2.96
CCCNC(=O)C1CCN(C(=O)c2cccn2Cc2ccc(OC)cc2)CC1	25.7	6.71	> 100	> 3.9	

Compound	EC50 (Chikungunya virus [1]) [µM]	half-life [2] [min]	CC50 at 24 h [3] [µM]	selectivity ratio [4]	EC50 (Chikungunya virus [5]) [µM]
CCCNC(=O)C1CCN(C(=O)c2ccc(Br)n2Cc2ccc(OC)cc2)CC1	16.8	7.32	> 100	> 6	
CCCNC(=O)C1CCN(C(=O)c2cc3occc3n2Cc2ccc(OC)cc2)CC1	6	2.74	37.2	6.2	5.24
CCCCC(=O)C1CCN(C(=O)c2cc3sccc3n2Cc2ccc(OC)cc2)CC1		6.3			
CCCNC(=O)C1CCN(C(=O)c2cc3[nH]ccc3n2Cc2ccc(OC)cc2)CC1	11.4	23.1	> 100	> 8.8	
CCCNC(=O)C1CCN(C(=O)c2cc3scnc3n2Cc2ccc(OC)cc2)CC1	4.56	27.7	19.1	4.2	4.72
CCCNC(=O)C1CCN(C(=O)c2cc3[nH]cnc3n2Cc2ccc(OC)cc2)CC1	42.8	76.2	> 100	> 2.3	
CCCNC(=O)[C@@H]1CCCN1C(=O)c1cc2sc(Br)cc2n1Cc1ccc(OC)cc1	21.2	18.2	72.4	3.4	
CCCNC(=O)C1CCN(C(=O)c2cc3ccccc3n2Cc2ccc(OC)cc2)CC1	7.86	2.66	26	3.3	8.26
[2H]C([2H])(c1ccc(OC)cc1)n1c(C(=O)N2CCC(C(=O)NCCC)CC2)cc2sc(Br)cc21	2.03	3.53	> 100	> 49	2.06
[2H]C([2H])(c1ccc(OC)cc1)n1c(C(=O)N2CCC(C(=O)NC([2H])(C([2H])([2H])[2H])C([2H])([2H])[2H])CC2)cc2sc(Br)cc21	1.72	3.8	> 100	> 58	2
CCCNC(=O)C1CCN(C(=O)c2cc3sc(C)cc3n2Cc2ccc(OC)cc2)CC1		2.69			
CCCNC(=O)[C@@H]1C[C@H]2CCC[C@@H](C1)[C@@H]2NC(=O)c1cc2scnc2n1Cc1ccc(OC)cc1	11.4	44.6	> 25	> 2.2	
CCCNC(=O)C1CCN(C(=O)c2cc3sc(C#N)cc3n2Cc2ccc(OC)cc2)CC1		11.2			
CCCNC(=O)C1CCN(C(=O)c2cc(Br)cn2Cc2ccc(OC)cc2)CC1	21.4	2.17	55	2.6	
CCCNC(=O)C1CCN(C(=O)c2cc3sc(-c4ccccc4)nc3n2Cc2ccc(OC)cc2)CC1	3.02	40.8	22.9	7.6	5.63
CCCNC(=O)C1CCN(C(=O)c2cc3oc(Br)cc3n2Cc2ccc(OC)cc2)CC1	1.93	9.5	21.9	11	1.86
CCCNC(=O)[C@@H]1[C@@H]2CCC[C@H]1CN(C(=O)c1cc3sc(Br)cc3n1Cc1ccc(OC)cc1)C2	12.6		> 100	> 7.9	
CCCNC(=O)C1CCN(C(=O)c2cc3sc(Br)cc3n2Cc2ccc(OC)cc2)CC1	3.1	2.91	> 100	> 32	
CCCNC(=O)C1CCN(C(=O)c2cc3cc(Br)sc3n2Cc2ccc(OC)cc2)CC1	13.6	7.61	> 100	> 7.3	
